Rad51 HR inh: Rad51 (human) homologous recombination inhibition; inhibition, % at 10 µM; 200,000 compounds, 0.085% hits; Q06609; hRad51 DNA strand exchange, fluorescence dequenching;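 active = inhibition above 40% at the single screening dose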;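 also: 0% = DMSO control wells and 100% = blanks with heterologous ssDNA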
Target sequence (Q06609 whole entry, looked up): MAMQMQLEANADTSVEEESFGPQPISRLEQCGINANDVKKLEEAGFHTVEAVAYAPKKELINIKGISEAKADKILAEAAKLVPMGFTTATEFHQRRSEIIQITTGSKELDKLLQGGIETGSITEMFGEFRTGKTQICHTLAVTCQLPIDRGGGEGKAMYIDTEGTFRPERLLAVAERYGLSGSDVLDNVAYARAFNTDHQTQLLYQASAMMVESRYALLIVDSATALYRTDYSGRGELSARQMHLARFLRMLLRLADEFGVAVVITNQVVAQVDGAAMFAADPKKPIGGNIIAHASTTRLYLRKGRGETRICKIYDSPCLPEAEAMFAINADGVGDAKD
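material = hRad51 filaments on single-stranded DNA | reagent = Donor/quencher-labelled 47-bp dsDNA substrate | compound = 10 µM final, single point | schedule = strand-exchange reaction 15 min at room temperature | measured by = fluorescein emission 520 nm, excitation 485 nm | read-out basis = % inhibition versus plate control and blank means | benchmarks = plate controls and plate blanks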
Cl transport mod: modulates chloride dependent transport by human KCC2; Q9H2X9; KCC2 cells, thallium flux FluoZin-2 fluorescence; B-score of Tl+ flux slope (higher = more flux/activation; lower = inhibition) at 10 µM; 190,000 compounds, 2.2% hits; AID 1456;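 active = thallium flux slope and its plate-corrected score both differing from the plate sample mean at a set confidence after two filtering rounds, in either direction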;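 also: slope of fluorescence scaled to starting intensity during 10 to 20 s after thallium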
Insulin prom up: MIN6 insulin promoter up-regulation; MIN6 insulin promoter-GFP reporter, high-content imaging; stronger effect = higher value; 190,000 compounds, 0.3% hits; AID 1625; z-score at 5 µM;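 active = z-score above 3 at 5 µM with at least 500 cells counted in the well; inconclusive = wells under 500 cells, flagged as cytotoxic or low count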
Autophagy mod: autophagy modulation, high-content screen; calls only at 10 µM (by protocol); 190,000 compounds, 0.98% hits; MEF GFP-LC3 puncta imaging; test concentration mostly 10 µM;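 active = percentage of spot-positive cells more than 3 SD above its plate mean, without a fluorescence outlier flag or 80% toxicity; inconclusive = no clear call, values can overlap the other calls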;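 also: spot-positive cell cutoff set from DMSO-treated cells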
WT yeast gro inh: growth inhibition of WT yeast, mitochondrial fusion screen; inhibition, % at 10 µM; 190,000 compounds, 2.1% hits; mitochondrial fusion phenotypic screen, WT strain; in the data active = inhibition above about 58%; tested in S. cerevisiae
SKKanGAS inh: inhibitors of SKKanGAS S. pyogenes growth in kanamycin (SK-promoter or general growth effect); BacTiter-Glo, 6 h; inhibition, % at 7.5 µM; 300,000 compounds, 1.3% hits;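 active = mean replicate score, as percent of positive control median, at least 50; inconclusive = mean below 50 but one replicate at or above 50; inactive = mean and every replicate below 50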;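 also: strain carries kanamycin resistance gene driven by streptokinase promoter and grows in 40 µg/ml kanamycin; loss of luminescence reflects streptokinase promoter inhibition or plain growth inhibition; 0% = median of DMSO wells and 100% = positive control at its reference dose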
* = called active by the depositor; i = inactive; ? = inconclusive; / = no result shown; + = active, no number. The list is not random: actives were taken first. Their share in the collection is about 4.2%.

SMILES | Rad51 HR inh | Cl transport mod | Insulin prom up | Autophagy mod | WT yeast gro inh | SKKanGAS inh
CCCCC(CC)CNC(=O)CN1C(=O)NC2(CCc3ccccc32)C1=O (centres undefined) | / | / | / | / | / | -0.7
COc1cc(/C=C2/SC(=S)N(Cc3ccccc3)C2=O)ccc1O | / | / | / | / | / | 65.6*
COc1cc(-c2nc(-c3ccc(NC(=O)c4ccc5c(c4)OCO5)cc3)no2)cc(OC)c1OC | -1.6 | 0.0121 | -0.11 | + | -34.0 | 4.9
COc1ccc(/C=N/NC(=O)COc2ccccc2-c2ccccc2)cc1 | -6.8 | -0.669 | 0.91 | i | 46.1 | 29.9
Cc1cc(C(=O)O)ccc1-c1ccc(/C=C2\NC(=O)N(Cc3ccccc3Cl)C2=O)o1 | 0.5 | -2.43 | / | i | -16.1 | 45.1
COc1ccc(Nc2nc(-c3ccc(OC)cc3)c(CCC(=O)O)s2)cc1 | / | -2.91 | 0.26 | / | / | 2.8
C=C(C)CNC(=S)N/N=C/C1=CCC2CC1C2(C)C (centres undefined) | 0.1 | 1.3 | -0.41 | i | 64.0 | -3.3
CCOC(=O)c1ccc(NC(=O)Cn2ncc(Cl)c(Cl)c2=O)cc1 | -4.8 | -1.02 | ? | + | 47.6 | 2.0
CN(C)CCCN(C(=O)c1ccc2c(c1)CCCC2)c1nc2ccc(F)cc2s1 | -6.3 | -0.00187 | -0.57 | i | 86.7* | 1.3
CCS(=O)(=O)c1ccc(C(=O)Nc2ccccc2OC)c(Cl)c1Cl | -4.8 | 0.0462 | -0.42 | i | 4.5 | 1.9
CCOC(=O)/C=c1\s/c(=C\c2ccc3cc(OC)ccc3c2)c(=O)n1CC(=O)NCC1CCCO1 (centres undefined) | / | / | -0.97 | + | 5.7 | -14.5
COc1ccccc1CNc1nc2nc(C)cc(=O)n2[nH]1 | 1.2 | 0.545 | 0.52 | i | -5.2 | -3.6
O=C(/C=C/c1ccco1)Oc1cc(Br)cc(/C=N/NC(=O)c2ccccc2O)c1 | 2.1 | 0.0577 | -4.99 | i | 23.2 | 88.2*
CC(=O)N(Cc1ccc(F)cc1)C1=C(NCCc2ccccc2)C(=O)c2ccccc2C1=O | -9.7 | 0.788 | -2.25 | i | 83.4* | 38.8
O=C(Nc1cscc1S(=O)(=O)c1ccccc1)c1ccccc1Cl | -2.8 | -2.78 | -0.29 | / | / | 7.1
CC(C)CCn1c(=O)c(C(=O)N/N=C/c2cccc(F)c2)c(O)c2ccccc21 | -6.3 | 0.108 | -2.06 | i | 17.4 | 80.7*
COc1ccc(-c2cn3c(C)c(C(=O)N4CCCc5ccccc54)sc3n2)cc1 | 0.0 | -0.839 | / | i | -4.2 | 35.2
COc1ccc(S(=O)(=O)N[C@@H](C)C(=O)OCC(=O)Nc2cc3oc4ccccc4c3cc2OC)cc1 | -0.5 | -1.73 | 0.02 | i | 11.7 | 80.3*
Cc1ccc(S(=O)(=O)c2cc3ccccc3oc2=Nc2ccc3c(c2)OCCO3)cc1 | 8.4 | -1.09 | 0.1 | i | 46.9 | 3.7
O=C(COc1ccccc1)NC(=S)Nc1cccc([N+](=O)[O-])c1 | -3.7 | 43.2* | 0.55 | i | -3.3 | 7.8
Cc1ccccc1Nc1c(-c2cccnc2)nc2ccccn12 | -13.3 | 0.0468 | -0.9 | / | / | 0.2
N#Cc1c(NCCN)nc(NCc2ccccc2)c2c1CCN(Cc1ccccc1)C2 | 14.2 | -0.0814 | -2.07 | + | / | /
NNC(=O)c1ccc(COc2cccc3ccccc23)cc1 | 3.1 | -1.78 | -0.31 | i | 72.6* | 11.9
COc1ccccc1-c1cn[nH]c1-c1ccc(OCc2ccc(F)cc2)cc1O | / | -0.399 | 0.11 | / | / | 51.2*
N#Cc1cc2c(nc1SCc1ccccc1)CCCCC2 | 5.7 | 0.295 | -0.43 | i | -8.1 | 0.3
SMILES | Rad51 HR inh | Cl transport mod | Insulin prom up | Autophagy mod | WT yeast gro inh | SKKanGAS inh
COCCNC(=O)C(=O)NCC1OCCN1S(=O)(=O)c1cc(F)ccc1F (centres undefined) | / | / | / | / | / | 2.3
COc1ccccc1NC(=O)NCCCCc1ccccc1 | / | / | / | / | / | 50.2*
Cn1c2ccccc2c(=O)c2ccc(C#CC3(O)CCCCC3)cc21 | / | / | / | / | / | 62.7*
O=C(CNC(=O)c1ccc(Cl)cc1)OCCCOC(=O)CNC(=O)c1ccc(Cl)cc1 | / | / | / | / | / | 3.3
O=C(NCc1ccco1)c1cc(-c2ccccc2)on1 | -2.5 | / | -0.57 | i | 59.7* | -5.8
Cc1noc(C)c1C(=O)OCC(=O)Nc1ccccc1Oc1ccccc1 | 0.6 | / | / | i | 59.0* | -0.1
Cc1nc(-c2ccc(S(=O)(=O)Oc3ccc(Cl)cc3Cl)s2)cs1 | 9.1 | -0.732 | -0.24 | / | / | 11.6
O=C1CSC(c2ccccc2Br)N1c1ccc(Cl)cn1 (centres undefined) | 14.8 | 0.398 | -0.17 | i | 67.2* | 9.0
Cc1cc(OCCCC(=O)NNC(=O)c2ccncc2)ccc1Cl | / | / | / | / | / | -18.1
CC(C)C[C@H](NC(=O)c1nc[nH]c1C(=O)NC(c1ccccc1)c1ccccc1)C(=O)OC(C)(C)C | -4.7 | 0.0399 | -0.38 | i | 8.6 | 59.9*
Cc1cccc(S(=O)(=O)c2c(N)n(Cc3ccco3)c3nc4ccccc4nc23)c1 | -0.1 | -5.53* | -0.13 | i | 14.9 | 34.4
NS(=O)(=O)c1ccc(NC(=S)NC(=O)c2ccc(Br)o2)cc1 | -0.1 | / | 1.02 | i | 6.1 | 0.5
Cc1ccc(C(=O)C(c2ccccc2)N2Cc3ccccc3C2=N)cc1 (centres undefined) | 5.2 | -0.796 | / | i | 69.6* | ?
Cc1ccccc1C(=O)N/N=C/c1cccc2ccccc12 | / | / | / | / | / | 3.1
COCCOc1cc(NC(=O)CS(=O)(=O)CC(=O)N(C)C)c(Cl)cc1Cl | 11.7 | 0.172 | -0.98 | i | -4.9 | -20.6
c1ccc(N/N=C(\Cc2nc3ccccc3[nH]2)c2ccccc2)cc1 | -0.8 | 0.0141 | 0.22 | i | 72.0* | 26.2
CCOC(=O)C1=NN(C(=O)Cc2ccccc2)C(O)(c2ccc(Cl)cc2)C1 (centres undefined) | / | 1.34 | 0.17 | i | 7.2 | -4.2
COC(=O)c1[nH]c2ccc(F)cc2c1NS(=O)(=O)c1ccc(F)c(C)c1 | / | -0.973 | 0.36 | i | 2.5 | 2.0
CCN(CC(=O)Nc1ccc2c(c1)OCCO2)C(=O)CSCC(=O)Nc1ccc(C)cc1 | / | / | / | / | / | 12.1
Cc1cccc(C)c1NC1=NC(=S)N(c2ccc(C(=O)O)cc2)C12CCCCC2 | -18.8 | 0.675 | 0.51 | i | -18.5 | 0.6
C=CCn1c(SCc2csc(-c3ccc(C)cc3)n2)nnc1-c1ccccc1OC | 2.7 | -2.38 | -0.45 | i | 81.4* | -5.1
CCOC(=O)c1c(NC(=O)c2cccs2)sc(CC)c1-c1cccs1 | -18.0 | / | / | i | -0.6 | 59.6*
CCOc1ccc(-n2cc(C(=O)Nc3cccc(OC)c3)c3cc(OC)c(OC)cc3c2=O)cc1 | -2.3 | -0.416 | -1.21 | i | 23.4 | 6.4
Cc1c(Nc2cc(Cl)c3nonc3c2[N+](=O)[O-])c(=O)n(-c2ccccc2)n1C | 25.2 | -2.53 | 0.23 | + | 25.8 | /
CSc1ccccc1NC(=O)NCCCl | -2.4 | -0.419 | 1.18 | i | -6.4 | -0.4
COc1ccc(N(CC(=O)NC2CC2)S(=O)(=O)c2ccccc2)cc1 | / | / | / | / | / | -2.4
COc1ccc(C(=O)C2CCCN(C(=O)c3cccc(N(C)C)c3)C2)cc1OC (centres undefined) | / | / | / | / | / | 6.0
CN(C(=O)CN1C(=O)S/C(=C\c2ccc(Cl)cc2)C1=O)C1CCS(=O)(=O)C1 (centres undefined) | / | / | / | / | / | 10.2
